The results in this text go back to ChEMBL document CHEMBL4513216, “Probing the Open Global Health Chemical Diversity Library for Multistage-Active Starting Points for Next-Generation Antimalarials” (ACS Infect Dis, 2020).

The nature of this series: Toxicity liver stage against HepG2, at 10uM. Further details: test concentration 10 uM, cell line HepG2-A16-CD81EGFP. The series is classed as cell-based. The following applies: human, HepG2-A16-CD81EGFP cells; read-out: INHIBITION
In a few lines: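 Uninfected HepG2-A16-CD81EGFP cells, 3 × 10^3 per well, 1536-well, plated on prespotted compound at 10 μM final, parasite-free screening media added to match infected plates; puromycin 10 μM positive, DMSO 0.5% negative; run in parallel with 48 h PbLuc assay at 37 °C, 5% CO2; viability by CellTiter-Glo luminescence, normalized to controls.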
On to `CCC(NC(N)=O)c1ccccc1OCC(=O)N1CCCC1` (stereo unspecified), for which the cytotoxicity at 10 µM was -8.29%. `CCN1CC(COC(C)(C)C)Oc2ccncc2S1(=O)=O` (stereo unspecified): the cytotoxicity at 10 µM was -3.43%. Next, `COc1cc(C2CC(=O)Oc3cc(C)[nH]c(=O)c32)ccc1OCC(=O)O` (stereo unspecified): -4.23%; `Cc1ccc(C(=O)Nc2nnc(C(C)C)s2)c(-n2cnnn2)c1C`: -0.649%; `COc1ccc(C(=O)Nc2ccc3ncn(C(C)C)c(=O)c3c2)cc1`: 4.04%.

Turning to `COc1nn(C)cc1-c1nnc(SCc2cccnc2)n1C`, the cytotoxicity at 10 µM is -2.06%.

For the molecule `CC(=O)Nc1ccc(CC(=O)N2CC(S(=O)(=O)C3CCCCC3)C2)cc1`, the cytotoxicity at 10 µM is -12.8%.

`CCn1cc(C(=O)Nc2cc(C(=O)OC)ccc2C(=O)OC)cn1`: the cytotoxicity at 10 µM was -1.2%. Next, `CN(C)CCCNC(=O)CNC(=O)N1CCc2c([nH]c3ccccc23)C1`: 3.33%; `O=C(COc1coc(CN2CCCCC2)cc1=O)Nc1ccc(Cl)cc1`: 3.48%; `COc1ccc(OC)c(Sc2ncccc2C(=O)N(C)CCC#N)c1`: 13.3%. Next, `CCOc1ccc(C2CC(=O)Nc3c2c(=O)nc2sccn32)cc1` (stereo unspecified): -12.7%. For the molecule `CN(C(=O)Cn1nc(-c2ccc(F)cc2)ccc1=O)C1CCS(=O)(=O)C1` (stereo unspecified), the cytotoxicity at 10 µM is -3.57%.

For `CCCN1CCN(c2nc(N)nc3c2nc(C)n3C)CC1`, the cytotoxicity at 10 µM was -5.15%. For `Cc1noc(C)c1C(=O)N1CCC(c2cc3cnccc3[nH]2)CC1`, the cytotoxicity at 10 µM came out at 7.07%. Next, `CCc1cc(O)n2nc(C3CCN(C(=O)c4cccnc4)CC3)cc2n1`: 7.09%.

Regarding `O=C1CN(C(=O)C2CN(c3cccc(F)c3)CCO2)CCN1` (stereo unspecified), the cytotoxicity at 10 µM worked out at 5.37%. For `O=C(c1cccc(F)c1)N1CCOC(c2nc(-c3ncccn3)no2)C1` (stereo unspecified), the cytotoxicity at 10 µM turned out to be 5.3%. `CCOC(C)c1nccn1CCC(=O)Nc1cc(C)on1` (stereo unspecified): the cytotoxicity at 10 µM came to 10.1%. The result for `Cc1cnn(CCNCc2cc(=O)n3cc(Cl)ccc3n2)c1` reads 0.217%; that for `CCN(CC)C(CNC(=O)c1ccnc(N(C)C)c1)c1ccsc1` (stereo unspecified), -149%; that for `Cc1cccnc1NC(=O)c1ccc(F)c(S(=O)(=O)N2CCC2)c1`, 4.5%.

Consider `CN(c1ccccc1)S(=O)(=O)c1cc2c(c(C(=O)O)c1)OCCO2`, for which the cytotoxicity at 10 µM is -9.47%. For `CCC(=O)N1CCCN(c2cncc(-n3nc(C)cc3C)n2)CC1`, the cytotoxicity at 10 µM was -8.44%. The result for `CCc1ccc(CNC(=O)NC2CCCc3c2cnn3CCO)s1` (stereo unspecified) reads -6.78%; that for `CC(NC(=O)Nc1ccccc1CN1CCOCC1)c1nccs1` (stereo unspecified), 2.1%. As for `CS(=O)(=O)c1ccc(OCCNCc2ccc(F)cc2)cc1`, the cytotoxicity at 10 µM was -8.86%.

For `NC(=O)C(CNC(=O)CCc1ccsc1)Cc1ccc(F)cc1` (stereo unspecified), the cytotoxicity at 10 µM was found to be 21.2%. Consider `O=C(NCCOc1ncc(Cl)cc1Cl)NCc1ccncc1`, for which the cytotoxicity at 10 µM was -1.86%. Next, `CCn1ccnc1CN1CCN(Cc2cnc(C)cn2)CC1C` (stereo unspecified): -2.76%; `CN(CC1CCCCC1)C(=O)c1cn(C)nc1-c1cccnc1`: 2.2%; `O=C(NCCCn1ccnc1)c1csc2c1CCCC2`: -2.96%. Turning to `CCc1nc2n(n1)CCCC2NC(=O)Nc1cc(OC)ccc1C` (stereo unspecified), the cytotoxicity at 10 µM came to 12.7%.

Turning to `CN(CC(F)(F)F)C(=O)CNC(=O)Cc1ccccc1O`, the cytotoxicity at 10 µM worked out at 6.31%. Next, `COc1ccc(C2CCCN2C(=O)c2cc3c([nH]c2=O)CCC3)cc1` (stereo unspecified): -10.7%; `Cc1ccsc1CNC(=O)NC1CCCc2c1cnn2CCO` (stereo unspecified): 3.33%. Consider `CN(Cc1cccc(F)c1)C(=O)CN1CCCCC1Cn1cncn1` (stereo unspecified), for which the cytotoxicity at 10 µM is -8.25%. Next, `c1ccc(C2CCCN2Cc2nnnn2C2CC2)cc1` (stereo unspecified): -5.04%. Next, `Cc1ccc2[nH]c(CN(C)Cc3ccccc3C(=O)O)nc2c1`: 7.01%. As to `CC(NC(=O)c1cn(CCC2CCCCC2)nn1)c1cnn(C)c1` (stereo unspecified), the cytotoxicity at 10 µM amounted to 6.2%. Next, `Cc1ccc(C(=O)N2CCC3(CC2)c2ccccc2[C@@H](N)[C@@H]3O)c(=O)[nH]1`: -2.72%; `O=C(O)[C@@H]1CN(C(=O)c2ccc(Cl)cc2)C[C@H]1c1cccc(F)c1`: -132%; `CNc1nc(C(=O)NCc2cccnc2N(C)C2CCCCC2)cs1`: -5.35%.

For the molecule `CN(Cc1n[nH]c(=O)n1CCc1ccccc1F)S(C)(=O)=O`, the cytotoxicity at 10 µM was -1.78%. Regarding `COc1ccc(C)cc1-n1cnnc1C1CCOCC1`, the cytotoxicity at 10 µM turned out to be 11.2%. The result for `CCSCCNC(=O)C(c1cccc(C)c1)N(C)C` (stereo unspecified) reads -23%; that for `Cc1cnn(C(C)C2CC2)c1NC(=O)c1cnccn1` (stereo unspecified), -5.39%; that for `CCCn1nccc1C(=O)N1CCCN(CCCc2ccccc2)CC1`, -2.06%. As for `O=C(CCN1CCOC1=O)Nc1cnn(-c2ccccc2Cl)c1`, the cytotoxicity at 10 µM is -3.39%. On to `COc1ccccc1C(O)CNC(=O)NCc1csc(C)n1` (stereo unspecified), for which the cytotoxicity at 10 µM was -5.34%. As to `Cc1noc(C)c1S(=O)(=O)NC(=O)COc1cccc(C(C)C)c1`, the cytotoxicity at 10 µM was -10.7%. Next, `NC(=O)CN1CCN(C(=O)c2cc(Cl)cc3cccnc23)CC1`: -9.19%; `COc1cccc(-n2nnc(C(=O)N3CCC(C(N)=O)CC3)c2C)c1`: -6.66%; `O=C(Cc1ccccc1)N1CCN(CC(O)c2ccc(F)cc2)CC1` (stereo unspecified): -13.8%. Next, `Cc1nn(C)c(C)c1C1CCCN1Cc1ccc(C(N)=O)cc1` (stereo unspecified): -1.01%; `CC(NC(=O)N1CCC(c2ccccc2)CC1)c1nncn1C` (stereo unspecified): -10.3%. The result for `Cn1nc2c(cc1=O)CN(Cc1nc(-c3cccnc3)no1)CC2` reads -14.6%; that for `Cc1cnn(CC(C)NCc2ccccc2OCc2cccnc2)c1` (stereo unspecified), -12.9%; that for `CC(NCc1cccc(Cl)c1)c1ccc(OCC(=O)NC2CC2)cc1` (stereo unspecified), -12.2%. As for `c1cnn(CC2CN(c3ncnc4[nH]ccc34)CCO2)c1` (stereo unspecified), the cytotoxicity at 10 µM was -8.81%. As for `CC(=O)NCC1CCN(C(=O)NCCc2ccc(Cl)s2)CC1`, the cytotoxicity at 10 µM was -6.19%. Turning to `Cc1nc(C)n(CC2CN(Cc3cccnc3)CCO2)n1` (stereo unspecified), the cytotoxicity at 10 µM is -5.38%. Next, `Cc1nc(C)c(C(=O)NCCNC(=O)Cc2cccc(F)c2)s1`: -8.45%; `Cn1ccnc1CN1CCN(CC(=O)NCC(F)(F)F)CC1`: -10%. The result for `O=C(CCN1CCCN(c2nccs2)CC1)NCC1CCCCC1` reads -5.1%. On to `O=C(c1ccc(O)c(Cl)c1)N1CCC(c2n[nH]c(C3CC3)n2)CC1`, for which the cytotoxicity at 10 µM was found to be 6.91%.

As for `CC(C)c1nc(CN2CCN(C(C)c3nc(C4CC4)no3)CC2)no1` (stereo unspecified), the cytotoxicity at 10 µM was 6.54%. The result for `Cc1nc(CN2CCCN(CC(=O)Nc3cccnc3)CC2)no1` reads 2.31%; that for `CNC(=O)c1cc2c(nc1N(C)C)CCN(C)CC2`, -149%; that for `CN(C)CCN1C(=O)CCC12CCN(C(=O)c1cccnc1)CC2`, 6.41%. As to `COCC1CC2(CCN(CC3CC3)CC2)CN1Cc1ccccn1` (stereo unspecified), the cytotoxicity at 10 µM is -97.4%.
